Laboratory results taken from ChEMBL document CHEMBL3232815, “Synthesis and anticonvulsant activity of some new pyrazolo[3,4-b]pyrazines and related heterocycles” (2014).

Key:
Format in all cases: functional
Settings in all cases: route intraperitoneal
Mus musculus [1] = assay: Anticonvulsant activity in Swiss Webster mouse assessed as PTZ-induced clonic seizures at 10 mg/kg, ip pretreated 20 mins before PTZ challenge and measured 1 hr post PTZ challenge relative to control
How it was run: (§1)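 Male adult Swiss–Webster mice, 22–30 g, 12 h light/dark cycle at 25 °C, food and water ad libitum. Compound 10 mg/kg ip (0.2% in corn oil), one group per compound (8 animals), 20 min before PTZ 75 mg/kg ip (1.5% in saline). Watched 1 h for seizure onset (min) and % animals convulsing; 24 h survival noted. Phenobarbital 30 mg/kg reference; p vs PTZ group.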

Mus musculus [2] = assay: Anticonvulsant activity in Swiss Webster mouse assessed as PTZ-induced tonic seizures at 10 mg/kg, ip pretreated 20 mins before PTZ challenge and measured 1 hr post PTZ challenge relative to control; how it was run: as §1
Mus musculus [3] = assay: Anticonvulsant activity in Swiss Webster mouse assessed as survivors level at 10 mg/kg, ip pretreated 20 mins before PTZ challenge and measured 24 hrs post PTZ challenge relative to control
How it was run: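 Male adult Swiss–Webster mice (22–30 g), 8 per group. Compounds are given ip at 10 mg/kg (0.2% in corn oil) 20 min before PTZ 75 mg/kg ip (1.5% in saline), the minimal convulsive dose. Animals are watched for 1 h after PTZ. Survivors are counted at 24 h and expressed as % survivors against the PTZ-only control. Significance is tested at p<0.05 and p<0.01.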

Mus musculus [4] = assay: Anticonvulsant activity in Swiss Webster mouse assessed as PTZ-induced clonic seizures at 30 mg/kg, ip pretreated 20 mins before PTZ challenge and measured 1 hr post PTZ challenge relative to control
How it was run: (§2)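 Male adult Swiss–Webster mice (22–30 g), 8 per group, with a 12 h light/dark cycle at 25 °C. The reference drug phenobarbital sodium is given at 30 mg/kg ip 20 min before PTZ 75 mg/kg ip (1.5% solution in saline). Clonic and tonic seizure onset (min) and % animals convulsing are scored over 1 h. Survivors are counted at 24 h. Comparison is with the PTZ-only group.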

Mus musculus [5] = assay: Anticonvulsant activity in Swiss Webster mouse assessed as PTZ-induced tonic seizures at 30 mg/kg, ip pretreated 20 mins before PTZ challenge and measured 1 hr post PTZ challenge relative to control; how it was run: as §2
Mus musculus [6] = assay: Anticonvulsant activity in Swiss Webster mouse assessed as survivors level at 30 mg/kg, ip pretreated 20 mins before PTZ challenge and measured 24 hrs post PTZ challenge relative to control; how it was run: as §2

| Structure (SMILES) | Activity (Mus musculus [1]) [%] | Activity (Mus musculus [2]) [%] | survival at 10 mg/kg (Mus musculus [3]) [%] | Activity (Mus musculus [4]) [%] | Activity (Mus musculus [5]) [%] | survival at 30 mg/kg (Mus musculus [6]) [%] |
| --- | --- | --- | --- | --- | --- | --- |
| Cc1nn(-c2ccccc2)c2nc(-c3ccccc3)c(C(=O)NN3C(=O)CSC34CCCCC4)nc12 | 100 | 100 | 0 | – | – | – |
| Cc1nn(-c2ccccc2)c2nc(-c3ccccc3)c(C(=O)NN3C(=O)CSC3c3ccc(Cl)cc3)nc12 (stereo not given) | 75 | 25 | 75 | – | – | – |
| CCC1(c2ccccc2)C(=O)N=C([O-])NC1=O.[Na+] (stereo not given) [PHENOBARBITAL SODIUM] | – | – | – | 0 | 0 | 100 |
| Cc1nn(-c2ccccc2)c2nc(-c3ccccc3)c(-c3nn4cc(-c5ccc(Br)cc5)nc4s3)nc12 | 87.5 | 37.5 | 62.5 | – | – | – |
| COc1ccc(C2SCC(=O)N2NC(=O)c2nc3c(C)nn(-c4ccccc4)c3nc2-c2ccccc2)cc1OC (stereo not given) | 87.5 | 0 | 100 | – | – | – |
| Cc1nn(-c2ccccc2)c2nc(-c3ccccc3)c(C(=O)NN3C(=O)CSC34CCCC4)nc12 | 100 | 25 | 75 | – | – | – |
| Cc1nn(-c2ccccc2)c2nc(-c3ccccc3)c(-c3nn4cc(-c5ccccc5)nc4s3)nc12 | 87.5 | 12.5 | 87.5 | – | – | – |
| Cc1nn(-c2ccccc2)c2nc(-c3ccccc3)c(C(=O)NN3C(=O)CSC3(C)C)nc12 | 100 | 75 | 25 | – | – | – |
| Cc1nn(-c2ccccc2)c2nc(-c3ccccc3)c(C(=O)NN3C(=O)CSC3c3ccccc3)nc12 (stereo not given) | 75 | 12.5 | 87.5 | – | – | – |
| Cc1nn(-c2ccccc2)c2nc(-c3ccccc3)c(C(=O)NN3C(=O)CSC3c3ccc([N+](=O)[O-])cc3)nc12 (stereo not given) | 87.5 | 25 | 75 | – | – | – |
